According to ChEMBL document CHEMBL4513216, “Probing the Open Global Health Chemical Diversity Library for Multistage-Active Starting Points for Next-Generation Antimalarials” (ACS Infect Dis, 2020):

Assay: Toxicity liver stage against HepG2, at 10uM
Type: cell-based
Set-up: test concentration 10 uM, cell line HepG2-A16-CD81EGFP
Conditions: human, HepG2-A16-CD81EGFP cells; read-out: INHIBITION
Method in brief: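 Uninfected HepG2-A16-CD81EGFP cells, 3 × 10^3 per well, 1536-well, plated on prespotted compound at 10 μM final, parasite-free screening media added to match infected plates; puromycin 10 μM positive, DMSO 0.5% negative; run in parallel with 48 h PbLuc assay at 37 °C, 5% CO2; viability by CellTiter-Glo luminescence, normalized to controls.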

| SMILES | cytotoxicity at 10 µM [%] |
| --- | --- |
| CSc1ccc(C(=O)C2CCCN(C(=O)Cn3cnnn3)C2)cc1 (stereo not given) | -1.57 |
| CC(=O)NC[C@H]1OC[C@@H](NC2CCC(F)(F)CC2)[C@@H]1O | -8.57 |
| COc1ccc2c(c1)nc1n2[C@@H](CNCc2cnn(C)c2)COC1 | -6.8 |
| CC(=O)N1N=C(c2cccs2)OC1C(=O)Nc1ccc(C(C)C)cc1 (stereo not given) | -12.7 |
| CCN(CC)CCNC(=O)CCc1c(C)nn(-c2ccccc2Br)c1C | 10.6 |
| O=c1c(NCCOCCO)c(N2CCN(c3ccccc3)CC2)c1=O | -5.64 |
| Cn1ccc2c(NC(=O)Cn3ncc4c(c3=O)CCCCC4)cccc21 | 3.89 |
| O=C1CCC(c2ccc(Cl)cc2)=NN1CN1CCSCC1 | 34.4 |
| Cn1cccc1CN(C(=O)Cc1cccs1)C1CC1 | 7.53 |
| COc1ccc(S(=O)(=O)NCC(O)c2sccc2C)cc1C (stereo not given) | 1.69 |
| Cc1cccc(NC(=O)C2CSc3ncc(C)c(=O)n3C2)n1 (stereo not given) | 0.0115 |
| CCOCC1COCCC12CCN(C(=O)C1=CCCCC1)CC2 (stereo not given) | -3.09 |
| CC1N(C)C(=O)COC12CCN(C(=O)CCc1ccccc1)CC2 (stereo not given) | 0.227 |
| CCc1ccc(C(=O)N2C[C@@H]3COC[C@@H](C(=O)NC)[C@@H]3C2)cc1 | 1.58 |
| Cc1cccc(C(=O)N2CCCn3cnc(CN4CCCC4=O)c3C2)n1 | 15.7 |
| CCC(=O)N1CCC2(COCc3cnc(NCc4ccco4)nc32)C1 (stereo not given) | -12.9 |
| O=C(NCC1CCCO1)c1nc2c(s1)CCCN2C(=O)C1CC1 (stereo not given) | -0.464 |
| CCCN(CCC)c1ncc(S(=O)(=O)c2cccc(C)c2)c(N)n1 | 11 |
| COc1cccc(-c2nc(C)c(C(=O)NC(CO)CCSC)s2)c1 (stereo not given) | -7.71 |
| CC(=O)N1CCN(C(=O)c2cc(-n3cnnn3)ccc2Cl)CC1 | 8.32 |
| NCC1Cn2nnc(-c3cccc(F)c3)c2CO1 (stereo not given) | -12.1 |
| Cc1cccc(CN2C[C@@H]3COC[C@]3(COc3ccc(C#N)cn3)C2)n1 | -21.2 |

| SMILES | cytotoxicity at 10 µM [%] |
| --- | --- |
| c1ccc(OCC2CC3(CCN(Cc4ccncc4)CC3)CO2)nc1 (stereo not given) | -12.5 |
| O=C(O)Cn1nc(C2CC2)c2c(-c3ccc(F)cc3)ccnc21 | -3.32 |
| c1cnc(-c2nn3c(CN4CCCCC4)nnc3s2)cn1 | 5.31 |
| CCn1nc(C)c(CN(C)S(=O)(=O)c2cnn(C)c2)c1C | 5.62 |
| CSCc1cccc(S(=O)(=O)N2CCSCC2)c1 | 14.3 |
| CC1(C(=O)NCCCOc2ccccc2F)CC(=O)N2C=CC=CC2=N1 (stereo not given) | 2.28 |
| Cc1ccc(C2CCCN(S(C)(=O)=O)C2)nc1 (stereo not given) | 2.32 |
| CC1CCc2n[nH]c(C(=O)NCCCc3ccco3)c2C1 (stereo not given) | -23.2 |
| Cc1cnc(C2(C)CCN(Cc3csc(C)n3)CC2)s1 | -16.1 |
| COCC(=O)N1CC(c2ccnc(Nc3ccc(C)cn3)n2)C1 | -30.9 |
| CCC(=O)N1CCC(Cc2ccccc2-c2ccncc2)(C(=O)NC)C1 (stereo not given) | -16 |
| Cc1nc(Nc2nnc(C)s2)cc(C2CCCN2S(C)(=O)=O)n1 (stereo not given) | -11.9 |
| Cc1ncncc1C(=O)N1CCC(O)(CN(C)Cc2ccc(F)cc2)C1 (stereo not given) | -7.16 |
| c1cnc2[nH]c(C3CCNCC3)c(CN3CCOCC3)c2c1 | 1.82 |
| CCn1cc(CN2CCC(O)(Cn3nc(C)ccc3=O)CC2)cn1 | -22.3 |
| OC1(CNc2ccc(F)cc2)CCNCC1 | 2.4 |
| Cn1nc(C(=O)NC2(c3ccc(Cl)cc3)CCCC2)ccc1=O | -4.47 |
| COc1ccc(CNc2cc(-c3nc(C)no3)ccn2)c(OC)c1 | 9.07 |
| CC(C)c1nc(C(=O)N2CCc3ccccc3C2C(=O)O)cs1 (stereo not given) | 9.63 |
| COc1ccc(CCC(=O)N2CCN(c3nc(C)ns3)CC2)cc1 | 6.26 |
| NC(=O)NC1CCN(Cc2ccccc2OCC(F)(F)F)CC1 | 0.451 |
| COc1ccc(F)cc1C(=O)N1CCn2c(nnc2C(F)(F)F)C1 | -7.61 |

| SMILES | cytotoxicity at 10 µM [%] |
| --- | --- |
| CCc1nnc2n1CCN(C(=O)c1cnc3c(cnn3C(C)C)c1)C2 | -7.58 |
| COC(=O)CNC(=O)C(C(C)C)n1cnc2cc(F)c(F)cc21 (stereo not given) | 2.76 |
| CC(C)c1nc(C2CCCN(C(=O)CN3CCCNC3=O)C2)no1 (stereo not given) | -4.1 |
| CCc1nc2c(s1)C(N(C)C(C)=O)CCC2 (stereo not given) | -11.6 |
| CC(CNC(=O)N1CCN(c2ncccn2)CC1)Cc1cccs1 (stereo not given) | -7.9 |
| CC(=O)N1CCCN(C(C)C(=O)Nc2ccnn2C(C)C)CC1 (stereo not given) | -6.22 |
| Cc1cn2c(n1)CCC(NC(=O)CCOc1cccc(F)c1)C2 (stereo not given) | -3.42 |
| COc1cccc(S(=O)(=O)NC(=O)c2c(C)noc2C(C)C)c1 | -6.83 |
| O=C(c1cccc(Cl)c1Cl)N1CCN(CC(O)Cn2cccn2)CC1 (stereo not given) | -14.3 |
| FC(F)CN1CCC(NCCc2ccc(-n3cccn3)cc2)CC1 | 14.5 |
| Cc1nnc2n1CCN(C(=O)C(OC1CCCC1)c1ccccc1)C2 (stereo not given) | 5.87 |
| CC(C)(C)OC(=O)N1CCCN(c2nnc(C3CC3)s2)CC1 | 8.05 |
| CS(=O)(=O)N1CCN(CC(=O)Nc2cccc(Cl)c2)CC1 | -50.8 |
| O=S(=O)(NC1CCCCC12OCCO2)c1cc(F)cc(F)c1 (stereo not given) | -3.55 |
| CC(C)Cc1nc(CS(=O)(=O)c2ccccc2)no1 | 9.52 |
| CCc1ccc(C(=O)NC(C)c2ccc(S(C)(=O)=O)c(F)c2)o1 (stereo not given) | 17.2 |
| CC(CN1CCOCC1)OC(=O)c1cccc2cn[nH]c12 (stereo not given) | -1.08 |
| CC(C)CSCCCNC(=O)C1CCOCC1 | -3.65 |
| Cc1sc(CN)nc1-c1ccccc1 | -2.85 |
| COc1ccc(NC(=O)c2ccc[nH]2)c(N2CCN(C(C)=O)CC2)n1 | -11.2 |
| O=C(NCCc1ccccn1)NC1CCN(c2ncccn2)CC1 | -16.3 |
| Cc1ccc(N2C[C@H]3OCC[C@H]3[C@H](C(=O)NC3CCC3)C2)nn1 | -69.9 |

| SMILES | cytotoxicity at 10 µM [%] |
| --- | --- |
| COc1cc(N2CC[C@H](O)[C@@H]2Cc2cccnc2)ncn1 | -71.8 |
| Cc1cccc(C(Nc2nccc(C)n2)C2CC2)n1 (stereo not given) | -2.67 |
| CC(C)CCN1CCCC(Cn2cc(CCO)nn2)C1 (stereo not given) | -6.02 |
| OC[C@H]1CN(Cc2c(Cl)cncc2Cl)C[C@H]1CN1CCCC1 | -127 |
| CCCN1CCC(CC(=O)N2CCC(C(O)c3nccn3C)CC2)CC1 (stereo not given) | -1.13 |
| Cc1cc(CN2CCC(CNC(=O)c3noc4c3CCCC4)C2)[nH]n1 (stereo not given) | -142 |
| COc1cccc([C@@H](C)n2ccnc2-c2cc3n(n2)CCNC3)c1 | 3.09 |
| Cc1cccc2cc(CN3CCC(N4CCOCC4)CC3)c(=O)[nH]c12 | -12 |
| O=C(NC1CCCNC1=O)c1ccc2nc(-c3ccc(F)cc3)cn2c1 (stereo not given) | 8.8 |
| CCN(Cc1cnn(C)c1)C[C@H]1CC[C@@H](Cc2ccc(C#N)cc2)O1 | 5.78 |
| Cc1nn2c(NCC(N)=O)cc(-c3ccccc3)nc2c1C | -10.5 |
| Cc1ccc(N2C[C@H](O)[C@@H](N3CCN(c4ccccn4)CC3)C2)nn1 | -0.442 |
| CC(C)(C(=O)NCC1CCN(Cc2cccnc2)C1)c1ccccc1 (stereo not given) | -1.66 |
| CCN1CC(C(=O)N2CCN(CCn3cccc3)CC2)CCC1=O (stereo not given) | 1.87 |
| Cc1nc(CCCNC(=O)[C@H]2CNC[C@@H](C(=O)N3CCCC3)C2)sc1C | -132 |
| Cc1ccc(C2(CN(C)Cc3sccc3C)CCNCC2)nc1 | 8.15 |
| CCCc1cc(N2CCC(NCC3(O)CCCCC3)CC2)nc(C)n1 | -2.48 |
| CC[C@@]1(O)CCN(C(=O)CN(C)Cc2ccc(F)cc2)C[C@H]1O | 3.38 |
| COc1cccc2c1OCC(Cc1ccc(N)nc1C)C2 (stereo not given) | 3.29 |
| CCc1nnc(CNC(=O)CCC2CCCCN2C)s1 (stereo not given) | -147 |
| COc1ccccc1N1CCN(C(=O)CCn2ccnc2C)CC1(C)C | -26.7 |
| CC(O)CN1CCc2onc(C(c3ccccc3)c3ccccc3)c2C1 (stereo not given) | -1.49 |

| SMILES | cytotoxicity at 10 µM [%] |
| --- | --- |
| O=C(CC1CCc2ccccc21)N1CCC(O)(c2cccnc2)CC1 (stereo not given) | 7.19 |
| Cc1cnn(CCNCc2ccc(C#N)cc2)c1 | -10.7 |
| Cc1nc(C)n(C2CCCN(C(=O)c3ccc(F)c(F)c3)C2)n1 (stereo not given) | -11.9 |
| Cc1nc(CN2CCN(C(C)c3nc(C(C)C)no3)CC2)oc1C (stereo not given) | -9.16 |
| Cc1cc2n(n1)CC(CNCc1ccc(-n3cccn3)cc1)CN2 (stereo not given) | -2.95 |
| O=C1COc2ccc(C(=O)NS(=O)(=O)c3ccc(F)cc3F)cc2N1 | -4.72 |
| CC(C)C(=O)NC1CCN(Cc2cccc3c2OCCO3)CC1 | -0.818 |
| CCC(C)NC(=O)NCCCn1nc2ccccn2c1=O (stereo not given) | -8.08 |
| N#Cc1ccccc1OCCN1CCCCC1Cn1cncn1 (stereo not given) | -6.04 |
| Cc1nc[nH]c1CN(Cc1ccccc1)C1CC(C)(C)NC(C)(C)C1 | 0.968 |
| Cc1nc(CN2CCCC3(CCN(c4cnn(C)c4)C3=O)C2)cs1 (stereo not given) | 3.16 |
| CC1c2ncc(CNC(=O)C3CC3)n2CCN1Cc1ccncc1 (stereo not given) | -5.72 |
| c1coc(CN2CCO[C@H]3[C@@H](OCC4CC4)CC[C@@H]32)c1 | 6.68 |
| CCOCC1c2c(cnn2CC2CC2)CCN1C(=O)c1ccncn1 (stereo not given) | -118 |
| CC(C)CN1CCN(C)C2(CCN(Cc3ccsc3)CC2)C1=O | 4.08 |
| COCCN1CC[C@@H](O)[C@@H]1Cc1ccccc1 | 3.67 |
| CC(C)N1Cc2c(C(=O)N3CCOCC3)nn(C)c2C1 | 0.0756 |
| CC(C)CN1CCC2(CC1)CC(NS(C)(=O)=O)c1ccccc1O2 (stereo not given) | -4.44 |
| N#Cc1ccccc1CN1C[C@H]2CC[C@@H](C1)N(Cc1cscn1)C2=O | -8.42 |
| O=C(CCN1C[C@@H]2CC[C@H]1CN(c1ncccn1)C2)NCc1ccco1 | -1.18 |
| COc1nccnc1N1C[C@H]2CC[C@@H](C1)N(CC=C(C)C)C2=O | 1.76 |
| O=C(c1ccccn1)N1C[C@H]2CC[C@@H](C1)N(C(=O)CCC(F)(F)F)C2 | 4.37 |
